Hits are enriched below; roughly 7.4% of the tested compounds scored in any of these assays.
M1 antagonist: blocks the rat M1 muscarinic receptor response to acetylcholine | hit rate 3.4% among 64,000 | P08482 | B-score at 10 µM | CHO-M1 cells, Fluo-4 calcium, ACh EC80 antagonist mode; hits give low values;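 active = calcium fluorescence response, raw or row-and-column corrected B-score, differing from the plate sample mean either way at a set confidence level, mostly lower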
M1 agonist: activates the M1 muscarinic receptor | CHO-M1 cells, Fluo-4 calcium fluorescence, agonist mode; hits give high values | B-score at 10 µM | hit rate 3% among 64,000;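 active = fluorescence rise, raw or as B-score row- and column-corrected plate score, outside the 99.7% band of its plate's samples, either direction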
JNK3 inh: inhibitors of human JNK3 kinase; hit rate 0.61% among 60,000; AID 746; P53779; inhibition, % at 8 µM; purified JNK3 kinase activity, HTS; in the data active = inhibition above about 17%
Target sequence (P53779 whole entry, looked up): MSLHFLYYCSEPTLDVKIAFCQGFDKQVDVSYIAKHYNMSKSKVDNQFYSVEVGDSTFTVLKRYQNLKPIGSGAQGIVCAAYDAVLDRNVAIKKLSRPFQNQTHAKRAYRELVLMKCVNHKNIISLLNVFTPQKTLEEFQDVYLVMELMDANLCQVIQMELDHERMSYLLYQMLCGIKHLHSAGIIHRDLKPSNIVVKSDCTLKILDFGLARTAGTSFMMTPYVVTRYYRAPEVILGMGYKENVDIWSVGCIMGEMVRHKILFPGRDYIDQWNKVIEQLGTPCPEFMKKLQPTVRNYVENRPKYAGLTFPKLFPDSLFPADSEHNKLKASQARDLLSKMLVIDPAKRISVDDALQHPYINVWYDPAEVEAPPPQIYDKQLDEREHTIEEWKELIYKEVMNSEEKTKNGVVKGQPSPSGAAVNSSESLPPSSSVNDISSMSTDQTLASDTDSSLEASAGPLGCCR
Jurkat viability: cytotoxic compounds reducing Jurkat cell viability; inhibition, % at 4 µM; hit rate 1.2% among 56,000; Jurkat E6.1 viability, ATP luminescence, 48 h; AID 463;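 active = inhibition above the mean inhibition of all tested compounds plus 3 SD, cut at about 28% in these data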
S1P1 ag pot: S1P1 (human) agonism or agonism potentiation; activation, % at 9.5 µM; hit rate 0.57% among 56,000; S1P1 CRE-bla cells, forskolin, beta-lactamase FRET, potentiator mode; S1P1 agonist co-added at EC20, 2 nM; 100% = saturating reference agonist, 0% = basal; P21453;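 active = activation above a cutoff set at the mean activation of all tested compounds plus 3 SD, cut at about 54% in these data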;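 also: forskolin at 4 µM as EC80 and the EC20 agonist is SEW2871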
S1P3 agonist: agonists of human S1P3 receptor; activation, % at 4.5 µM; AID 373; hit rate 0.1% among 60,000; Q99500; S1P3 NFAT-BLA reporter cells, agonism, FRET ratio; relative to 1 µM S1P, basal subtracted;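 active = activation above the screen-wide mean plus 3 SD, cut at about 4.5% in these data, passing the limit was not always enough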
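Assay system: stable CHO line with human S1P3, Gα16, NFAT-BLA reporter; Detection: FRET β-lactamase substrate fluorescence, excitation 405 nm, 460/535 nm emission ratio, background-subtracted; Read-out: percent activation versus median 1 µM S1P response, basal-subtracted, per plate; Incubation: cells plated overnight, compound 4 h 37 °C, substrate 2 h RT.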
M1 ag confirm: rat M1 muscarinic agonism, confirmation; hit rate 19% among 1,700; CHO-M1 cells, Fluo-4 calcium fluorescence, agonist mode; actives lie on both sides; fluorescence change (max-min) at 10 µM; shares compounds with M1 agonist;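 active = fluorescence change differs from the solvent-only DMSO control mean at a set confidence level in both duplicate runs; inconclusive = differs from solvent-only control mean in just one of two runs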;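 also: an EC20 dose of acetylcholine follows compound addition during the same imaging run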
M4 agonist ctr: activates rat M4 receptor in counter-screen for M1 agonists; shares compounds with M1 agonist; hit rate 9% among 1,700; CHO M4/Gqi5 cells, Fluo-4 calcium fluorescence, agonist mode; actives lie on both sides; fluorescence change (max-min) at 10 µM;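 active = fluorescence change differing from the plate's solvent-only control wells at 99.7% confidence in both duplicates, whether higher or lower; inconclusive = differs from solvent controls in only one of two duplicates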
Large screens that a line does not name were inactive (follow-up assays come after a bar, where shown).

Cc1c(NC(=O)CSc2nc(-c3ccco3)cc(C(F)(F)F)n2)c(=O)n(-c2ccccc2)n1C	none
CCOC(=O)c1c(NC(=O)CSc2nnc(-c3ccccc3C)n2C)sc(C(C)=O)c1C	M1 antagonist -5.18, M1 agonist 2.36 | M1 ag confirm inactive | M4 agonist ctr inconclusive
COC(=O)c1ccc2c(=O)n(CCCCCC(=O)N3CCN(c4ccccc4)CC3)c(=O)[nH]c2c1	M1 agonist 11 | M1 ag confirm inactive | M4 agonist ctr inactive
Cc1ccccc1OCC(O)Cn1c(SC(C)C)nc2c1c(=O)[nH]c(=O)n2C (stereo not drawn)	M1 agonist 6.9 | M1 ag confirm inactive | M4 agonist ctr inactive
Cc1nc(SCC(=O)N2CCC(C(N)=O)CC2)n[nH]1	M1 agonist 3.9 | M1 ag confirm inconclusive | M4 agonist ctr inactive
O=C(Nc1ccc2c(c1)OCO2)c1cccc2c1C(=O)N(Cc1cccnc1)C2	none
CCn1c2ccccc2c2nnc(SCN3C(=O)c4ccccc4C3=O)nc21	none (no result: S1P1 ag pot)
CCCCN1CCc2c([nH]c3ccc(C)cc23)C1=O	M1 agonist 3.5 | M1 ag confirm inactive | M4 agonist ctr inconclusive
COc1cc(C)c(S(=O)(=O)N2CCCC2)cc1C	none
CCCOc1ccc(OC(=O)c2ccc(Br)o2)cc1	none
CC(CNS(=O)(=O)c1cc(Cl)ccc1Cl)CN(C)C (stereo not drawn)	none
Cc1ccc(OCC(O)CNS(=O)(=O)c2ccccc2C(=O)N2CCCCC2)cc1 (stereo not drawn)	none
CC1(C)Cc2c(C#N)c(N3CCOCC3)nc(Cc3ccccc3)c2CO1	M1 agonist 4.2 (no result: Jurkat viability) | M1 ag confirm inactive | M4 agonist ctr inconclusive
c1ccc(-n2ncc3c2ncn2cnnc32)cc1	M1 agonist 27 | M1 ag confirm inactive | M4 agonist ctr inactive
CCC(C(=O)OC)n1cnc2c(nnn2-c2ccc(OC)cc2)c1=O (stereo not drawn)	M1 agonist 4.3 | M1 ag confirm inactive | M4 agonist ctr inactive
CN1CC=C2C(C#N)=C(N)C(C#N)(C#N)C(c3cccc(Cl)c3Cl)C2C1 (stereo not drawn)	M1 agonist 64 | M1 ag confirm 243 | M4 agonist ctr 236
COc1ccc(N(C)S(=O)(=O)c2cccc3cccnc23)c(OC)c1	M1 agonist 5.2 | M1 ag confirm inconclusive | M4 agonist ctr inactive
CCOC(=O)c1nn(-c2ccc(OC)cc2)c(=O)c2c(NC(=O)c3ccco3)scc12	none
CN1C=CC2=C(C#N)C(N)C(C#N)(C#N)C(c3ccccc3)C2C1 (stereo not drawn)	M1 agonist 34 (no result: JNK3 inh, Jurkat viability, S1P1 ag pot, S1P3 agonist) | M1 ag confirm 187 | M4 agonist ctr 179
CCCC(=O)C1=C(O)C(C(=O)OC)C(C)(C)CC1=Nc1ccncc1 (stereo not drawn)	none
COc1cc(-c2nnc(SCC#CCO)o2)cc(OC)c1OC	M1 agonist 5.8 | M1 ag confirm inactive | M4 agonist ctr inactive
CC1CCN(c2nc3ccccc3nc2C(C#N)C(=O)NC2CCCCC2)CC1 (stereo not drawn)	M1 agonist 8.76 | M1 ag confirm 105 | M4 agonist ctr inactive
Cc1ccc(C2CC(c3ccco3)n3ncnc3N2)cc1 (stereo not drawn)	none (no result: JNK3 inh, Jurkat viability, S1P1 ag pot, S1P3 agonist)
COC(=O)c1nc2n(n1)C(c1ccccc1OC)C1=C(CCCC1=O)N2 (stereo not drawn)	none
COc1cc2[nH]c(=O)n(CCCCCC(=O)N3CCN(c4ccccc4)CC3)c(=O)c2cc1OC	M1 agonist 2.8 (no result: JNK3 inh, Jurkat viability, S1P1 ag pot, S1P3 agonist) | M1 ag confirm inactive | M4 agonist ctr inactive
CCN(CC)CC#CC(C)OCOCC#CCOC (stereo not drawn)	M1 agonist -4.1 | M1 ag confirm inconclusive | M4 agonist ctr inactive
CCCCCC(=O)Nc1cccc(-c2nc3ncccc3o2)c1	M1 agonist 4 | M1 ag confirm inactive | M4 agonist ctr inactive
CCCCNC(=O)C(C#N)c1nc2ccccc2nc1N1CCCC1 (stereo not drawn)	M1 agonist 53.7 | M1 ag confirm 856 | M4 agonist ctr 750
O=C1OCc2ccc(NC(=O)C3CCCCC3)cc21	M1 agonist -3.3 (no result: JNK3 inh, Jurkat viability, S1P1 ag pot, S1P3 agonist) | M1 ag confirm -36 | M4 agonist ctr inactive
CCSc1n[nH]c(=O)[nH]c1=O	none (no result: M1 antagonist, M1 agonist)
CC1CCN(c2nc(-c3ccco3)c3c(c2C#N)CC(C)(C)OC3)CC1	M1 agonist 4.5 | M1 ag confirm inactive | M4 agonist ctr inactive
Cn1c(-c2ccc(CN3CCCCC3)o2)nc2ccccc21	none
O=C(c1coc(=O)c2ccccc12)N1CCN(Cc2ccccc2)CC1	none
COc1ccccc1N1CCN(C(=O)c2sc3nc(-c4ccc(F)cc4)cn3c2C)CC1	none
CN(C)c1ccc2c(c1)OC(N)=C(C#N)C2c1cccc(F)c1 (stereo not drawn)	M1 antagonist -3.4, M1 agonist 20, Jurkat viability 86 | M1 ag confirm 163 | M4 agonist ctr 120
CCCCCCOC(=O)C(C#N)c1nc2ccccc2nc1N1CCCCC1 (stereo not drawn)	M1 agonist 9.88 | M1 ag confirm inconclusive | M4 agonist ctr inactive
CCN(CCCNC(=O)C1CCCN(S(=O)(=O)c2cnc[nH]2)C1)c1ccccc1 (stereo not drawn)	none
COc1cccc(C2=CC(c3ccc(N(C)C)cc3)n3nnnc3N2)c1 (stereo not drawn)	none (no result: Jurkat viability)
COC(=O)Nc1nnc(-c2ccccc2Cl)s1	none
CC1CN(S(=O)(=O)c2cccc(-c3cn4ccccc4n3)c2)CC(C)O1 (stereo not drawn)	none
CC(=O)c1ccc(N2C(=O)C3C(C2=O)C(C(=O)c2ccc(Cl)cc2)N2CCCC32)cc1 (stereo not drawn)	M1 agonist 29 | M1 ag confirm 334 | M4 agonist ctr 470
COc1cc(C(=O)Nc2nccs2)c(Br)c(OC)c1OC	M1 agonist 2.9 | M1 ag confirm inactive | M4 agonist ctr inactive
Cc1[nH]c2ccc3c(ncn3CCC#N)c2c1C	none (no result: Jurkat viability)
N#Cc1c(NC(=O)c2nc3ncccn3n2)sc2c1CCCCC2	M1 agonist -1.8 (no result: S1P1 ag pot) | M1 ag confirm inconclusive | M4 agonist ctr inactive
COCC(=O)N(Cc1cc2cc(OC)ccc2[nH]c1=O)c1ccc(C)cc1	none
Cc1ccc(CNC(=O)c2cc3c(=O)n4ccccc4nc3n(CC3CCCO3)c2=N)cc1 (stereo not drawn)	M1 agonist 5.2 (no result: Jurkat viability) | M1 ag confirm inactive | M4 agonist ctr inactive
Cc1c(C(=O)Nc2ccc(F)cc2)oc2ccc(S(=O)(=O)N3CCC4(CC3)OCCO4)cc12	M1 agonist 4.7 | M1 ag confirm inactive | M4 agonist ctr inactive
O=C(Nc1ccccc1C(=O)NCC1CCCO1)c1ccco1 (stereo not drawn)	none
CCn1c(=O)cc(SCC(=O)N2CCOCC2)c2ccccc21	none (no result: JNK3 inh, Jurkat viability, S1P1 ag pot, S1P3 agonist)
CCCCOc1ccc(C2C3CN(C(=O)OCC)CC=C3C(C#N)=C(N)C2(C#N)C#N)cc1OC (stereo not drawn)	none
